Measurements of several laboratories.
Compare with care: the assays were run in different laboratories.
Target: Calcium/calmodulin-dependent protein kinase type 1G (CAMK1G, Homo sapiens, UniProt Q96NX5)

COc1cnc(Nc2cccc(S(N)(=O)=O)c2)nc1N1CCN(c2ccccc2)C(=O)C1  remaining binding (binding; competition with immobilised ligand; 1 µM): 100%
C[C@@]1(Cc2ccc(C#N)cc2)C(=O)N(c2cc(Cl)cc(Cl)c2)c2ncc(C(=O)NC3(c4nc(C5CCC5)no4)CC3)n21  remaining binding (cell-free assay; competition with immobilised ligand; 1 µM): 100%
c1cncc(-c2cccc(Nc3nccc(NC4CCCCC4)n3)c2)c1  remaining binding (binding; competition with immobilised ligand; 10 µM): 81%
Cn1nc(C(=O)NCc2ccc(C(=O)O)cc2)cc1-c1ccc2[nH]ccc2c1  remaining binding (cell-free assay; competition with immobilised ligand; 0.1 µM): 89%
CCN1CCN(Cc2ccc(C(=O)Nc3ccc(C)c(Oc4ccc5c(c4)CC(=O)N5)c3)cc2C(F)(F)F)CC1  remaining binding (binding; competition with immobilised ligand; 1 µM): 94%
COc1cc(-c2cn(C3CCc4c(F)cccc4N(CC(F)(F)F)C3=O)nn2)ccc1-n1cnc(C)c1 (stereo not shown)  remaining binding (cell-free assay; competition with immobilised ligand; 1 µM): 100%
CN(C)c1nccc(-c2cnn3ncccc23)n1  remaining binding (binding; competition with immobilised ligand; 1 µM): 92%
COCCOc1nc(-c2ccc(Cl)nc2)nc2c1CN(C(=O)c1ncn3ccccc13)CC2  remaining binding (cell-free assay; competition with immobilised ligand; 0.1 µM): 100%
CC1CCCN1c1nccc(-c2cnn3ncccc23)n1 (stereo not shown)  remaining binding (binding; competition with immobilised ligand; 1 µM): 100%
O=C(c1ccc(Nc2ncc(Cl)c(-c3cc4ccccc4s3)n2)cc1)N1CCC(N2CCCC2)CC1  remaining binding (binding; competition with immobilised ligand; 1 µM): 82%
C=CC(=O)N1CCC(C(=O)NCC(=O)N2CCN(c3nc(-c4cnc(N)nc4C(F)F)nc(N4CCOCC4)n3)CC2)CC1  remaining binding (binding; competition with immobilised ligand; 1 µM): 100%
CCC(=N\O)/C(C)=C/c1ccc(F)cc1  remaining binding (cell-free assay; competition with immobilised ligand; 1 µM): 97%
CN(C)c1nccc(-c2cnc3ncccn23)n1  remaining binding (binding; 1 µM): 100%
O=C(NCCCN1CCOCC1)c1ccc(Nc2nccc(-c3cc4ccccc4s3)n2)cc1  remaining binding (binding; competition with immobilised ligand; 1 µM): 98%
COc1ccc2cc(OCC3(C(=O)O)CN(C(=O)c4ccc(F)cc4)C3)ccc2c1  remaining binding (cell-free assay; competition with immobilised ligand; 1 µM): 100%
N[C@H]1CCN(c2nccc(-c3cnn4ncccc34)n2)C1  remaining binding (binding; competition with immobilised ligand; 1 µM): 93%
O=C(NCC1CCOCC1)c1n[nH]cc1NC(=O)c1c(F)cccc1F  remaining binding (binding; competition with immobilised ligand; 1 µM): 96%
Cc1cnc(Nc2ccc(C(=O)N3CCC(N4CCCC4)CC3)cc2)nc1-c1cc2ccccc2s1  remaining binding (binding; competition with immobilised ligand; 1 µM): 68%
C[C@@H]1CCN(c2nccc(-c3cnn4ncccc34)n2)C1  remaining binding (binding; 1 µM): 91%
COc1cnc(Nc2cccc(S(N)(=O)=O)c2)nc1N1CCN(c2ccccc2)CC1  remaining binding (binding; competition with immobilised ligand; 1 µM): 86%
CN(c1nccc(-c2cnn3ncccc23)n1)C1CC1  remaining binding (binding; 1 µM): 100%
N#Cc1ccc(Nc2ccc3[nH]c(=O)[nH]c3c2)c(Cl)c1  remaining binding (cell-free assay; competition with immobilised ligand; 1 µM): 100%
